{"data": "Experimental data from different studies", "BCHE": "Cholinesterase (BCHE, Homo sapiens, UniProt P06276)", "Oprk1": "Kappa-type opioid receptor (Oprk1, Mus musculus, UniProt P33534)", "note": "Protocols differ between the studies behind these lines."}
{"Structure (SMILES)": "COc1cc(/C=C/C(=O)O)ccc1OCc1cn(CC(=O)Nc2ccc(Cl)cc2Cl)nn1", "target": "BCHE", "assay": "enzyme activity, inhibitor, Ellman", "measurement": "Ki", "value": "1850 nM"}
{"Structure (SMILES)": "C=CCOc1ccc(C(=O)/C=C/c2ccc(OC)cc2)c(OS(C)(=O)=O)c1I", "target": "BCHE", "assay": "enzyme activity, inhibitor", "measurement": "IC50", "value": "53800 nM"}
{"Structure (SMILES)": "CC(C)[C@H](CN1CCc2ccccc2C1)NC(=O)Cc1c[nH]c2ccccc12", "target": "Oprk1", "assay": "ligand displacement, radioligand", "measurement": "Ki", "value": "2810 nM"}
{"Structure (SMILES)": "C=CCOc1ccc(C(=O)/C=C/c2cccc(F)c2)c(OS(C)(=O)=O)c1I", "target": "BCHE", "assay": "enzyme activity, inhibitor", "measurement": "IC50", "value": "19200 nM"}
{"Structure (SMILES)": "CCCC(=O)CC(=O)N[C@H]1CCOC1=O", "target": "qscR (Pseudomonas aeruginosa, UniProt G3XD77)", "assay": "reporter gene, agonist", "measurement": "EC50", "value": "13000 nM"}
{"Structure (SMILES)": "COc1c2c(cc3c1-c1c(cc4c(c1OC)OCO4)C[C@H](C)[C@H](C)C3)OCO2", "target": "Cocaine esterase (CES2, Homo sapiens, UniProt O00748)", "assay": "enzyme activity, inhibitor, fluorescence", "measurement": "IC50", "value": "1340 nM"}
{"Structure (SMILES)": "CSCC[C@H](NC(=O)[C@H](CCCNC(=N)N)NC(=O)[C@H](Cc1ccc(O)cc1)NC(=O)[C@@H]1CCCN1C(=O)CNC(=O)[C@H](CCC(=O)O)NC(=O)[C@H](Cc1c[nH]cn1)NC(=O)[C@H](CCCCN)NC(=O)[C@H](CCCCN)NC(=O)[C@H](CCC(=O)O)NC(=O)[C@H](C)N)C(=O)N[C@@H](CCC(=O)O)C(=O)N[C@@H](Cc1c[nH]cn1)C(=O)N[C@@H](Cc1ccccc1)C(=O)N[C@@H](CCCNC(=N)N)C(=O)N[C@@H](Cc1c[nH]c2ccccc12)C(=O)NCC(=O)N[C@@H](CO)C(=O)N1CCC[C@H]1C(=O)N1CCC[C@H]1C(=O)N[C@@H](CCCCN)C(=O)N[C@@H](CC(=O)O)C(=O)O", "target": "Melanocortin receptor 4 (MC4R, Homo sapiens, UniProt P32245)", "assay": "reporter gene, agonist, luciferase", "measurement": "EC50", "value": "1.46 nM"}
{"Structure (SMILES)": "CC(C)c1cc2c(c(O)c1O)[C@@]13CCCC(C)(C)[C@@H]1[C@@H](O)[C@@H]2OC3=O", "target": "BCHE", "assay": "enzyme activity, inhibitor, absorbance", "measurement": "Ki", "value": "0.33 nM"}
{"Structure (SMILES)": "CCOC(=O)c1ccc(OC(=O)CCCCCN=C(N)N)cc1", "target": "Plasma kallikrein (KLKB1, Homo sapiens, UniProt P03952)", "assay": "enzyme activity, inhibitor", "measurement": "IC50", "value": "86.4 nM"}
{"Structure (SMILES)": "COc1cc2c(cc1OC)CN(CCc1ccc(NC(=O)c3cccc4c(=O)c5cccc(OC)c5[nH]c34)cc1)CC2", "target": "Muscarinic acetylcholine receptor M5 (CHRM5, Homo sapiens, UniProt P08912)", "assay": "cell-free assay", "measurement": "Ki", "value": "> 10000 nM"}
{"Structure (SMILES)": "CC(C)c1cc2c(c(O)c1O)[C@@]1(C(=O)O)CCCC(C)(C)[C@@H]1CC2", "target": "BCHE", "assay": "enzyme activity, inhibitor", "measurement": "IC50", "value": "0.66 nM"}
{"Structure (SMILES)": "CC(C)[C@H](CN1CCc2ccccc2C1)NC(=O)c1cccc(-c2cccc(O)c2)c1", "target": "Oprk1", "assay": "ligand displacement, radioligand", "measurement": "Ki", "value": "870 nM"}
{"Structure (SMILES)": "CC(C)c1cc2c(c(O)c1O)[C@@]13CCCC(C)(C)[C@@H]1[C@H](OC3=O)[C@H]2O", "target": "BCHE", "assay": "enzyme activity, inhibitor, absorbance", "measurement": "Ki", "value": "0.2 nM"}
{"Structure (SMILES)": "C=CCOc1ccc(C(=O)/C=C/c2ccc(OC)cc2)c(OS(=O)(=O)c2ccc(F)cc2)c1I", "target": "BCHE", "assay": "enzyme activity, inhibitor", "measurement": "IC50", "value": "11300 nM"}
{"Structure (SMILES)": "C=CCc1ccc(O)c(-c2cc(CC=C)ccc2O)c1", "target": "BCHE", "assay": "enzyme activity, inhibitor, Ellman", "measurement": "IC50", "value": "> 100000 nM"}
{"Structure (SMILES)": "C=CCOc1ccc(C(=O)/C=C/c2ccc(OC)cc2)c(OS(=O)(=O)c2ccccc2[N+](=O)[O-])c1I", "target": "BCHE", "assay": "enzyme activity, inhibitor", "measurement": "IC50", "value": "14200 nM"}
{"Structure (SMILES)": "CC(C)c1cc2c(c(O)c1O)[C@@]13CCCC(C)(C)[C@@H]1C[C@@H]2OC3=O", "target": "BCHE", "assay": "enzyme activity, inhibitor, absorbance", "measurement": "Ki", "value": "0.3 nM"}
